Experimental data published in ChEMBL document CHEMBL1914420, “Investigation of the pyrazinones as PDE5 inhibitors: evaluation of regioisomeric projections into the solvent region” (Bioorg Med Chem Lett, 2011).
Values after ≈ are worked out from the molar mass of the structure shown.

What was measured:
[1] = target: cGMP-specific 3',5'-cyclic phosphodiesterase (Homo sapiens, UniProt O76074); experiment: Inhibition of PDE5
[2] = Selectivity ratio of IC50 for PDE6 to IC50 for PDE5
Summary of the method: (§1)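 Fold selectivity calculated as PDE11 IC50/PDE5 IC50 or PDE6 IC50/PDE5 IC50, with IC50 values in nM.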

[3] = Selectivity ratio of IC50 for PDE11 to IC50 for PDE5; summary of the method: as §1
[4] = Solubility of the compound at pH 6.5; assay type: physicochemical; settings: buffer
[5] = Metabolic stability in human liver microsomes assessed as compound remaining after 1 hr; assay type: ADME, Microsome; settings: read-out: Stability
Summary of the method: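 Human liver microsomes; percent parent compound remaining after 1 h incubation.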

[6] = Clearance in rat at 2 mg/kg at pH 5; assay type: ADME, organism-based; set-up: dose 2 mg/kg; settings: in vivo
[7] = Volume of distribution in rat; assay type: ADME, organism-based; settings: in vivo
Rattus norvegicus = species: Rattus norvegicus; experiment: Unbound volume of distribution in rat; assay type: ADME, organism-based; settings: in vivo
[8] = Clearance in dog at 2 mg/kg; assay type: ADME, organism-based, Canis lupus familiaris; set-up: dose 2 mg/kg; settings: in vivo
Summary of the method: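 Clearance in mL/min/kg after a 2 mpk dose (n = 3) in vehicle 70% PEG400/20% 0.05 M citrate buffer/10% ethanol, pH 5.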

[9] = Volume of distribution in dog; assay type: ADME, organism-based, Canis lupus familiaris; settings: in vivo
Summary of the method: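 Volume of distribution expressed in L/kg.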

[10] = Oral bioavailability in rat at 2 mg/kg; assay type: ADME, organism-based; settings: in vivo

IC50 [1]	Ratio IC50 [2]	Ratio IC50 [3]	Compound	further results
0.1 nM	1020	3830	CCCOCCn1c(=O)nc(NC2CCC(O)CC2)c2ncc(-c3ccc(OC)nc3)cc21 (stereo unspecified)	
0.27 nM	47	1390	CCCOCCn1c(=O)nc(N[C@@H]2CCCC[C@H]2C(=O)O)c2nnc(-c3ccc(OC)nc3)cc21 (racemic)	
0.02 nM	110	296	CCCOCCn1c(=O)nc(N[C@@H]2CCCC[C@@H]2C(=O)O)c2nnc(-c3ccc(OC)nc3)cc21 (racemic)	
1.31 nM	576	1530	CCCOCCn1c(=O)nc(NC2CCNCC2)c2nnc(-c3ccc(OC)nc3)cc21	
0.08 nM	334	9050	CCCOCCn1c(=O)nc(NCCN2CCOCC2)c2cnc(-c3ccc(OC)nc3)cc21	
0.13 nM	110	76	CCCOCCn1c(=O)nc(N[C@H](C)C(=O)O)c2nnc(-c3ccc(OC)nc3)cc21	
2.43 nM	98	286	CCOCCn1c(=O)nc(N2CCN(CCO)CC2)c2nnc(-c3ccc(OC)nc3)cc21	
	157	2460	CCCOCCn1c(=O)c(N2CCN(CCO)CC2)nc2cnc(-c3ccc(OC)nc3)cc21	
0.01 nM			CCCOCCn1c(=O)nc(NC2CCCC(C(=O)O)C2)c2nnc(-c3ccc(OC)nc3)cc21 (stereo unspecified)	
1.64 nM	381	> 1220	CCCOCCn1c(=O)nc(N2CCN(CCO)CC2)c2ncc(-c3ccc(OC)nc3)cc21	
0.1 nM	450	9560	CCCOCCn1c(=O)nc(NCCOC(C)C)c2cnc(-c3ccc(OC)nc3)cc21	
	48	675	CCCOCCn1c(=O)c(NC2CCC(O)CC2)nc2ncc(-c3ccc(OC)nc3)cc21 (stereo unspecified)	
0.05 nM	675	3950	CCCOCCn1c(=O)nc(NC2CCC(O)CC2)c2cnc(-c3ccc(OC)nc3)cc21 (stereo unspecified)	
0.36 nM			CCOCCn1c(=O)nc(NC2CCC(O)CC2)c2nnc(-c3ccc(OC)nc3)cc21 (stereo unspecified)	
0.01 nM	119	532	CCCOCCn1c(=O)nc(N2CCC(C(=O)O)CC2)c2nnc(-c3ccc(OC)nc3)cc21	
0.05 nM	200	1320	CCCOCCn1c(=O)c(NC2CCC(O)CC2)nc2cnc(-c3ccc(OC)nc3)cc21 (stereo unspecified)	solubility [4]: 21 µM (≈ 9.52 µg/mL); remaining at 1 h [5]: 84%; clearance [6]: 5.5 mL/min/kg; Vd [7]: 1.35 L/kg; Vdu (Rattus norvegicus): 96 L/kg; clearance [8]: 5.5 mL/min/kg; Vd [9]: 3.5 L/kg; bioavailability [10]: 50%
0.38 nM	2200	4170	COc1ccc(-c2cc3c(nn2)c(NCC(=O)N(C)C)nc(=O)n3CCOCC(F)(F)F)cn1	
0.02 nM	246	541	CCCOCCn1c(=O)nc(NC2CCC(C(=O)O)CC2)c2nnc(-c3ccc(OC)nc3)cc21 (stereo unspecified)	
